NF-kB expr up = raises NF-kB expression in human neuronal cells; NF-kB reporter expression; stronger effect = higher value; fold change at 12.5 µM; 190,000 tested, 1.6% active; AID 1239; in the data active means fold change above about 3.3
STAT3 act = STAT3 signaling activation; 190,000 tested, 0.91% active; U3A cells, IL-6 STAT3-luciferase reporter, luminescence; 100% = signal with IL-6 EC80 alone; activation (% of control), % at 5.6 µM;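 active means activation above the screen-wide mean of compound activation plus 3 SD, cut at about 130% in these data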;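 further: 0% = background luminescence of wells with medium and substrate only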
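Test system: STAT3-luciferase reporter U3A cells; Detection: reporter luminescence signal; Times: 1 h compound pre-exposure, 6 h IL-6 stimulation, 37 °C; Benchmarks: IL-6-only high control; Also added: IL-6 stimulus at 33 ng/mL final.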
STAT3 blocker = inhibitors of IL-6 induced STAT3 signaling | U3A cells, IL-6 STAT3-luciferase reporter, luminescence; host cell line lacks STAT1 | inhibition, % at 5.5 µM | 190,000 tested, 0.89% active | AID 862;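 active means inhibition above the mean inhibition across all screened compounds plus 3 SD, cut at about 44% in these data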;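 further: 0% = DMSO only wells and 100% = 100 µM nifuroxazide control wells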
STAT1 activator = activators of IFN-gamma induced STAT1 signaling; NIH 3T3 STAT1-luciferase reporter, luminescence; 100% = IFN-gamma alone, no compound; activation (% of control), % at 5.5 µM; 200,000 tested, 2.6% active;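 active means activation above the screen-wide mean activation plus 3 SD, cut at about 130% in these data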;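 further: raw ratio to IFN-gamma control signal so 100% means no change and 0% no light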
APP 5'UTR act = activates APP 5'UTR luciferase reporter; activation, % at 2 µM; SH-SY5Y APP 5'UTR luciferase reporter, luminescence; zero percent = DMSO vehicle wells; 190,000 tested, 1% active;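 active means activation above a set limit, based on mean plus 3 SD of controls, cut at about 140% in these data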
STAT1 inh = STAT1 signaling inhibition; AID 920; 200,000 tested, 0.35% active; NIH 3T3 STAT1-luciferase reporter, IFN-gamma, luminescence; inhibition, % at 5.5 µM;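 active means inhibition above a set limit, the mean inhibition across all tested compounds plus 3 SD, cut at about 34% in these data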;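 further: 0% = IFN-gamma with DMSO and 100% = IFN-gamma with 300 µM nifuroxazide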
STAT1 act conf = STAT1 activation, confirmation assay. shares compounds with STAT1 activator. NIH 3T3 STAT1-luciferase reporter, IFN-gamma potentiation, luminescence; 100% = IFN-gamma EC80 alone, no compound. activation (% of control), % at 5.7 µM. 1,200 tested, 97% active;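 active means activation above a set limit carried over from the earlier primary STAT1 screen, cut at about 140% in these data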;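 further: simple ratio to median IFN-gamma plus DMSO wells so 0% means no light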
NFkB act = activates NF-kappaB, counter-screen to STAT1 activators | HEK293T NF-kB luciferase reporter, TNF-alpha stimulated, luminescence; 100% = TNF-alpha with vehicle only | shares compounds with STAT1 activator | 1,200 tested, 43% active | activation (% of control), % at 5.7 µM;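 active means activation above the mean of solvent-only control wells plus 3 SD, set per campaign, cut at about 130% in these data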;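 further: TNF-alpha given at a submaximal dose yielding about 80% of full reporter signal; values are well signal over median control so 100% means no change and 0% no light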
STAT3 act STAT1c = activates human STAT3, counter-screen to STAT1 activators; AID 1316; activation (% of control), % at 5.7 µM; shares compounds with STAT1 activator; U3A cells STAT3-luciferase reporter, IL-6, luminescence; cells lack STAT1; 100 = IL-6 alone, no compound effect; 1,200 tested, 46% active;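 active means activation above the solvent-only control well mean plus 3 SD, set per plate batch, cut at about 110% in these data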;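 further: 0% = no luminescence and 100% = median IL-6 plus DMSO wells; higher means more STAT3 reporter activation so hits are non-selective activators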
The depositor's hits bear a star; . = no result shown. A selection: hits, their analogues and other compounds. The true share with any hit is near 5.1%.

SMILES	NF-kB expr up	STAT3 act	STAT3 blocker	STAT1 activator	APP 5'UTR act	STAT1 inh	STAT1 act conf	NFkB act	STAT3 act STAT1c
COc1ccc2c(c1)CC/C2=N\OC(=O)c1cccc(C)c1	5.87*	99.0	3.8	165.3*	77.6	-73.0	183.1*	136.8*	98.5
COc1ccc2cc(-c3nc4ccccc4n3C)c(=O)oc2c1	3.39*	103.0	0.2	154.7*	91.8	-53.2	168.9*	123.8	117.1*
CCC(=O)Nc1ccc(NC(=O)c2ccccc2Cl)nc1	2.92	100.6	2.1	115.8	17.7	-17.4	.	.	.
N/C(=N\OC(=O)CCCOc1ccc(Cl)cc1Cl)c1ccccn1	1.04	98.8	9.2	96.0	-12.1	2.9	.	.	.
O=C(Cc1cccs1)Nc1cccc(-c2nc3cc4ccccc4cc3[nH]2)c1	4.76*	99.6	8.9	197.4*	195.4*	-106.7	269.7*	157.7*	106.5
CN1CCc2c(sc3c2c(=O)n(-c2ccccc2)c2n[nH]c(=S)n32)C1	0.98	92.9	16.5	95.7	8.5	-1.3	.	.	.
CC(=Nc1ccc(O)cc1)c1sc2ccccc2c1O	13.3*	92.9	17.8	169.6*	170.7*	-76.5	230.5*	150.1*	104.1
c1ccc(N2CCN(c3cnc4ccccc4n3)CC2)cc1	6.52*	87.1	16.5	175.1*	11.0	-69.9	218.9*	130.4	97.4
CCc1c(C)nc2ncnn2c1NCCc1ccccc1	0.93	68.5	41.6	89.3	-4.4	12.0	.	.	.
Fc1ccc(CNC(=S)NC2CCCCCC2)cc1	1.22	103.3	5.7	96.5	23.3	4.0	.	.	.
Cc1ccc(-n2nnnc2-c2cnoc2-c2cccc(F)c2)cc1	1.36	101.8	1.6	91.3	1.9	9.4	.	.	.
Cc1ccc(C(C)C)c(OCc2nn(CC(=O)c3ccc(OC(F)F)cc3)c3[n+]2CCCCC3)c1	0.37	102.0	2.5	86.7	-8.8	11.8	.	.	.
COc1ncccc1-c1nnn(-c2ccc(C)cc2)n1	3.72*	.	.	152.3*	98.5	-54.3	205.2*	140.8*	117.2*
CCOC(=O)c1ccc(Oc2ccc(C(F)(F)F)cn2)cc1	0.94	83.9	24.9	114.9	30.6	-17.6	.	.	.
Cc1c(C(=O)N2CCc3ccccc32)oc2ccccc12	8.2*	106.6	-5.3	155.1*	155.8*	-61.8	217.3*	141.2*	150.2*
NNC(=O)c1cc(-c2ccco2)[nH]n1	1.24	101.9	5.4	107.1	-18.1	-8.0	.	.	.
O=C(Nc1ccc2oc(-c3ccccc3Cl)nc2c1)c1ncn[nH]1	5.11*	93.8	11.1	156.3*	59.9	-60.8	204.3*	131.8	114.4*
CC(C)(C)c1ccc(S(=O)(=O)NCC(=O)Nc2ccc(-c3nc4ccccc4s3)cc2)cc1	1.66	110.8	-4.5	112.0	18.3	-13.1	.	.	.
COc1cc(O)cc2occ(-c3ccc(O)cc3)c(=O)c12	1.39	.	.	104.0	11.4	-5.7	.	.	.
O=C(CCN1C(=O)C2C3CCC(C3)C2C1=O)OCC(=O)c1cccc([N+](=O)[O-])c1 (stereo not drawn)	1.2	103.9	-7.1	94.8	1.4	5.8	.	.	.
CSc1ccc(CN(C)CC(=O)Nc2c(F)cccc2F)cc1	1.36	95.2	12.9	95.5	-11.5	4.6	.	.	.
CCOc1ccc(C(Nc2ccc(C)cc2)P2(=O)OCCC(C)O2)cc1 (stereo not drawn)	1.45	105.3	1.6	104.0	-6.9	-4.4	.	.	.
O=C(NNC(=S)NC1CCCCC1)c1ccccc1O	1.22	93.3	12.6	90.2	20.5	7.6	.	.	.
O=C(N=Nc1c(O)[nH]c2ccccc12)c1ccco1	2.88	109.4	-10.8	155.3*	141.8*	-58.2	179.2*	126.9	126.3*
O=c1[nH]c2ccccc2cc1-c1nnn(-c2ccc(F)cc2)n1	1.86	.	.	125.0	91.4	-25.2	.	.	.
SMILES	NF-kB expr up	STAT3 act	STAT3 blocker	STAT1 activator	APP 5'UTR act	STAT1 inh	STAT1 act conf	NFkB act	STAT3 act STAT1c
CCC(=O)Nc1ccc2oc(-c3ccccc3Br)nc2c1	5.65*	88.0	16.2	159.8*	118.0	-65.4	190.3*	138.2*	99.0
COc1ccccc1-c1c(C(F)(F)F)oc2cc(OC(=O)c3ccc([N+](=O)[O-])cc3)ccc2c1=O	0.82	94.2	7.8	95.5	3.4	5.0	.	.	.
Cc1ccc(NC(=O)c2noc3c2CCCCC3)cc1C	4.86*	74.3	34.7	198.2*	237.3*	-109.2	270.7*	122.2	96.3
Cc1cc(CNC(=O)C(C)n2nc(C)c([N+](=O)[O-])c2C)c2ccccc2n1 (stereo not drawn)	0.8	105.6	-5.4	102.6	-21.4	-4.3	.	.	.
Cc1ccc(N/C=C2/Sc3ccccc3NC2=O)cc1	1.73	93.7	11.7	168.4*	122.6	-77.2	192.1*	134.6*	90.5
O=C(COC(=O)c1ccc2ncsc2c1)Nc1ncc(Cl)cc1Cl	1.37	101.5	2.1	94.4	4.9	6.3	.	.	.
Cc1ccc(CC2SC(N)=NC2=O)cc1 (stereo not drawn)	1.07	101.8	3.3	104.5	5.8	-6.3	.	.	.
Brc1ccc(-c2cn3c(n2)SCC3)cc1	5.16*	77.5	28.1	166.0*	157.2*	-69.4	199.2*	136.8*	93.8
CC(=O)/C=C(\C)Nc1ccc(-c2cnc(-c3ccccc3)o2)cc1	4.8*	85.5	24.2	180.1*	98.7	-87.6	186.3*	108.7	94.1
O=C(c1ccccc1)c1cnc(Nc2ccccc2Cl)s1	7.31*	106.2	-6.4	162.1*	173.7*	-69.5	213.8*	134.6*	113.1*
CCOc1ccc2nc(N3CCCCCC3)sc2c1	7.16*	76.0	29.4	191.1*	194.2*	-98.0	246.3*	144.3*	105.6
CC(=O)CSc1nc2ccccc2o1	1.55	100.8	2.2	105.9	27.3	-6.5	.	.	.
CC(c1ccc(F)cc1)n1cc(C(=O)NCCN(C)C)nn1 (stereo not drawn)	1.06	102.1	2.9	98.2	-14.7	0.6	.	.	.
Cc1nc(NC(=O)c2csc3ccccc23)sc1C	7.52*	96.4	10.5	175.5*	150.9*	-82.5	255.6*	137.3*	110.9*
COc1ccc(NC(=O)c2noc3c2CCCCC3)cc1	6.73*	91.3	17.7	168.8*	166.0*	-77.9	211.7*	138.4*	102.5
OCCOCCNc1ncnc2c1cnn2-c1ccc(Cl)cc1	4.61*	96.1	9.7	157.2*	139.9*	-63.0	224.7*	133.4*	116.4*
O=C(Nc1nc(-c2cccs2)cs1)c1ccco1	3.61*	98.8	2.1	158.8*	195.7*	-61.9	172.9*	134.1*	102.7

Screening results (PubChem BioAssay)
